{"source": "ChEMBL document CHEMBL5653631", "about": "“A Potent and Selective ULK1 Inhibitor Suppresses Autophagy and Sensitizes Cancer Cells to Nutrient Stress” (iScience, 2018)", "key": {"[1]": {"biological_target": "Activated CDC42 kinase 1 (Homo sapiens) (UniProt Q07912)", "sequence (Q07912 whole entry, looked up)": "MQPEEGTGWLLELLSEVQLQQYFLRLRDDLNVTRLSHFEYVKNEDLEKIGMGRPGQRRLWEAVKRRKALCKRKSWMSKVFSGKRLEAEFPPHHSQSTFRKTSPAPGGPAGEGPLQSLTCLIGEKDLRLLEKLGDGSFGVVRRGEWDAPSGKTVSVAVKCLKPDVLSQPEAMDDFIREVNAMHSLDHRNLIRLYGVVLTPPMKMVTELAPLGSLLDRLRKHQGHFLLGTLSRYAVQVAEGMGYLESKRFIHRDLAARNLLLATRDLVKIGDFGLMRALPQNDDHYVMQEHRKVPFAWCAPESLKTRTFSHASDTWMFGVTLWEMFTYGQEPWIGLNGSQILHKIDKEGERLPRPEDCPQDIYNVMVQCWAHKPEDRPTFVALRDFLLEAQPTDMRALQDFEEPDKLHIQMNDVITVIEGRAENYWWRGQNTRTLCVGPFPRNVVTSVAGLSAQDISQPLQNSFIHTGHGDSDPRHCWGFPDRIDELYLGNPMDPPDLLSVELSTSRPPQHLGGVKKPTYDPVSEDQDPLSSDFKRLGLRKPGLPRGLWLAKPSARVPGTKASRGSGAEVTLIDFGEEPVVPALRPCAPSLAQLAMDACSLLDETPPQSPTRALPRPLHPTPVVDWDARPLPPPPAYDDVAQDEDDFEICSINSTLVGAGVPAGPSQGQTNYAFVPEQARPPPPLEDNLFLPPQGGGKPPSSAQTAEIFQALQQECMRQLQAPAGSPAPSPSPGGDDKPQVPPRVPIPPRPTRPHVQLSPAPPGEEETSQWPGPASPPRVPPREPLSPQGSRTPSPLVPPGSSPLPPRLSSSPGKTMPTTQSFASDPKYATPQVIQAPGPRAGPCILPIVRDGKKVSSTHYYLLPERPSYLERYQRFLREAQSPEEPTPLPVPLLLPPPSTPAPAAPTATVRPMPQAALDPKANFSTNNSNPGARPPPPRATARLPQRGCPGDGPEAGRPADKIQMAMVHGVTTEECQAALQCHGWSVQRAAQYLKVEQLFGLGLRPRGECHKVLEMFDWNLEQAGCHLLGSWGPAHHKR", "experiment": "Inhibition of human recombinant ACK at 40 nM in presence of ATP by radiometric assay relative to control", "summary_of_the_method": "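Panel of 327 recombinant human kinases in radiometric activity assays, each screened in duplicate at a single inhibitor concentration; percent activity remaining relative to vehicle control, percent inhibition taken as 100 minus activity remaining.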"}, "[2]": {"biological_target": "Cyclin-dependent kinase 4 (Homo sapiens) (UniProt P11802)", "sequence (P11802 whole entry)": "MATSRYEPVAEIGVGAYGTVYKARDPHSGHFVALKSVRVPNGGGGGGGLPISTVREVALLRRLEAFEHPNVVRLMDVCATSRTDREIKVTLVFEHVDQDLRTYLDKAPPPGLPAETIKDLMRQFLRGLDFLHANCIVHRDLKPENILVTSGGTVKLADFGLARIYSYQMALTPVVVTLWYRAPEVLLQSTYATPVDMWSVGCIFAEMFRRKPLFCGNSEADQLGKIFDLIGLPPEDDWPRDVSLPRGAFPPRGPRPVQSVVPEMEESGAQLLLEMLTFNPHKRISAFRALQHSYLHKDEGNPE", "experiment": "Inhibition of human recombinant CDK4 at 40 nM in presence of ATP by radiometric assay relative to control"}, "[3]": {"biological_target": "Ribosomal protein S6 kinase alpha-4 (Homo sapiens) (UniProt O75676)", "sequence (O75676 whole entry, looked up)": "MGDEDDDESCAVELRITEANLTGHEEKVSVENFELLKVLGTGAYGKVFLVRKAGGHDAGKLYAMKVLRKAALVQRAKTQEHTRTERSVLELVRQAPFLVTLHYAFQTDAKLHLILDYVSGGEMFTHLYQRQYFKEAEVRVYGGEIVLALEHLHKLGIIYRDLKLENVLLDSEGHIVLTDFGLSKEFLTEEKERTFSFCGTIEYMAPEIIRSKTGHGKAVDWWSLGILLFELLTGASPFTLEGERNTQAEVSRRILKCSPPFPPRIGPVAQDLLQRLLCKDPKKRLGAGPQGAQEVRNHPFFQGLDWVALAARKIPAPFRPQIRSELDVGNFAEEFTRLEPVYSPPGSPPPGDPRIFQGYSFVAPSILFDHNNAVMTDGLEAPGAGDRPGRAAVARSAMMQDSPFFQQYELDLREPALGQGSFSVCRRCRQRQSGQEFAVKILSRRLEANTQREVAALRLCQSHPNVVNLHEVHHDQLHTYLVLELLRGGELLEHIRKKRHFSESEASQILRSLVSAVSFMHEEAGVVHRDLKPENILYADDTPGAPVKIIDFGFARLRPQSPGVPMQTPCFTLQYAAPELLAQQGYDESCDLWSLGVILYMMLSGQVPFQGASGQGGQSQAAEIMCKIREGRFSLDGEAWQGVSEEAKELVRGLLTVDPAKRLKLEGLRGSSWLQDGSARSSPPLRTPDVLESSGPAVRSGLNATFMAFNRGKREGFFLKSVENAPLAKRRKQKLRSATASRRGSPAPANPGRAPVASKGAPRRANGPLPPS", "experiment": "Inhibition of human recombinant MSK2 at 40 nM in presence of ATP by radiometric assay relative to control"}, "[4]": {"biological_target": "Ribosomal protein S6 kinase alpha-3 (Homo sapiens) (UniProt P51812)", "sequence (P51812 whole entry)": "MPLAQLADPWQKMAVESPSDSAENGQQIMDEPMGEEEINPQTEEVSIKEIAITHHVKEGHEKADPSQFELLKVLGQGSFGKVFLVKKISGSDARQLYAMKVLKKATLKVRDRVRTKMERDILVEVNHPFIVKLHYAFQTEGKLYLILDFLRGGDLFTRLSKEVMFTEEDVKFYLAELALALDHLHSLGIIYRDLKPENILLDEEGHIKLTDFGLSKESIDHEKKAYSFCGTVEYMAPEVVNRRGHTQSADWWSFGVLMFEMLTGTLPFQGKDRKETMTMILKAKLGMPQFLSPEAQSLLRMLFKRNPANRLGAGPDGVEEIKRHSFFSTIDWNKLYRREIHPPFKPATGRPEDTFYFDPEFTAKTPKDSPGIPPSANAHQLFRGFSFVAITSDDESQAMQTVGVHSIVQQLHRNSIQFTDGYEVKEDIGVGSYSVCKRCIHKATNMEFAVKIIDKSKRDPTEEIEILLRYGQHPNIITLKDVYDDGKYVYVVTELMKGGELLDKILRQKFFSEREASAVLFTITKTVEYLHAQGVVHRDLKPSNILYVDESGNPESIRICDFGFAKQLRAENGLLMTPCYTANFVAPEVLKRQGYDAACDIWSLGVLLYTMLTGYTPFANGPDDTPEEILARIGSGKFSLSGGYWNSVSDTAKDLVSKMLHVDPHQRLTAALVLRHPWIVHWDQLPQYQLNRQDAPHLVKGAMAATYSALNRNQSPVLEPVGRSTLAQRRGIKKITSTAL", "experiment": "Inhibition of human recombinant RSK2 at 40 nM in presence of ATP by radiometric assay relative to control"}, "[5]": {"biological_target": "Serine/threonine-protein kinase PAK 5 (Homo sapiens) (UniProt Q9P286)", "experiment": "Inhibition of human recombinant PAK5 at 500 nM in presence of ATP by radiometric assay relative to control"}, "[6]": {"biological_target": "Serine/threonine-protein kinase SBK1 (Homo sapiens) (UniProt Q52WX2)", "experiment": "Inhibition of human recombinant SBK1 at 500 nM in presence of ATP by radiometric assay relative to control"}, "[7]": {"biological_target": "Serine/threonine-protein kinase SIK1 (Homo sapiens) (UniProt P57059)", "experiment": "Inhibition of human recombinant SIK at 500 nM in presence of ATP by radiometric assay relative to control"}, "[8]": {"biological_target": "T1, Activin receptor type-1 (Homo sapiens) (UniProt Q04771)", "T1 sequence (whole entry)": "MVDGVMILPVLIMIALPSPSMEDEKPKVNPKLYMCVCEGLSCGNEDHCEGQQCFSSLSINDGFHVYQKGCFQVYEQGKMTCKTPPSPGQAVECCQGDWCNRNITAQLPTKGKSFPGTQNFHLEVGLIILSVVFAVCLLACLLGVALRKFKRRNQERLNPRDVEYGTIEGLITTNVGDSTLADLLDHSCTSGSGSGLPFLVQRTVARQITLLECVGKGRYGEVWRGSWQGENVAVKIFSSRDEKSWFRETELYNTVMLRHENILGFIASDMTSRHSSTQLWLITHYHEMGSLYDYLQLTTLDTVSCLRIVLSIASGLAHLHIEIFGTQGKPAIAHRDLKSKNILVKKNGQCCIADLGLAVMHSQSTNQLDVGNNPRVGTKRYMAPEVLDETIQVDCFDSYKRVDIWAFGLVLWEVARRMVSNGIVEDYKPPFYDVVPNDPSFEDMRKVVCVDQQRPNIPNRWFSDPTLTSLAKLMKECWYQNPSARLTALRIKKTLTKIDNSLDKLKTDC", "experiment": "Inhibition of human recombinant ALK2 at 500 nM related to control ULK1", "summary_of_the_method": "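Panel of 327 recombinant human kinases, each assayed in vitro by radiometric activity assay in duplicate at a single inhibitor concentration per compound, chosen with reference to its ULK1 inhibition. Activity remaining was expressed as percent of vehicle control, and percent inhibition was calculated as 100 minus percent activity remaining.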"}, "[9]": {"biological_target": "Casein kinase I isoform gamma-2 (Homo sapiens) (UniProt P78368)", "sequence (P78368 whole entry, looked up, canonical isoform)": "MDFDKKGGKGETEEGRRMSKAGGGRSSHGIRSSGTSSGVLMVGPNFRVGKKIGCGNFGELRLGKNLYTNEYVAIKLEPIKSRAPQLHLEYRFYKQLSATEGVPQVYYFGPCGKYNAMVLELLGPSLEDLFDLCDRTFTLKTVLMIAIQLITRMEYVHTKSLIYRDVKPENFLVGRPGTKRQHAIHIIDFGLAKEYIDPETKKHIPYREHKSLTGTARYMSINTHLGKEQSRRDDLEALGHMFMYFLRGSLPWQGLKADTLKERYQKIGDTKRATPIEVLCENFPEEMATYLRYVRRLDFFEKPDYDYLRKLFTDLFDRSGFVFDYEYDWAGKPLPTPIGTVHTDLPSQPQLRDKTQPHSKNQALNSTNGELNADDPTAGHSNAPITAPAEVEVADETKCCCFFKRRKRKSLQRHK", "experiment": "Inhibition of human recombinant CK1g2 at 500 nM related to control ULK1"}, "[10]": {"biological_target": "Serine/threonine-protein kinase 24 (Homo sapiens) (UniProt Q9Y6E0)", "experiment": "Inhibition of human recombinant MST3 at 500 nM related to control ULK1"}, "[11]": {"biological_target": "Ribosomal protein S6 kinase alpha-1 (Homo sapiens) (UniProt Q15418)", "sequence (Q15418 whole entry)": "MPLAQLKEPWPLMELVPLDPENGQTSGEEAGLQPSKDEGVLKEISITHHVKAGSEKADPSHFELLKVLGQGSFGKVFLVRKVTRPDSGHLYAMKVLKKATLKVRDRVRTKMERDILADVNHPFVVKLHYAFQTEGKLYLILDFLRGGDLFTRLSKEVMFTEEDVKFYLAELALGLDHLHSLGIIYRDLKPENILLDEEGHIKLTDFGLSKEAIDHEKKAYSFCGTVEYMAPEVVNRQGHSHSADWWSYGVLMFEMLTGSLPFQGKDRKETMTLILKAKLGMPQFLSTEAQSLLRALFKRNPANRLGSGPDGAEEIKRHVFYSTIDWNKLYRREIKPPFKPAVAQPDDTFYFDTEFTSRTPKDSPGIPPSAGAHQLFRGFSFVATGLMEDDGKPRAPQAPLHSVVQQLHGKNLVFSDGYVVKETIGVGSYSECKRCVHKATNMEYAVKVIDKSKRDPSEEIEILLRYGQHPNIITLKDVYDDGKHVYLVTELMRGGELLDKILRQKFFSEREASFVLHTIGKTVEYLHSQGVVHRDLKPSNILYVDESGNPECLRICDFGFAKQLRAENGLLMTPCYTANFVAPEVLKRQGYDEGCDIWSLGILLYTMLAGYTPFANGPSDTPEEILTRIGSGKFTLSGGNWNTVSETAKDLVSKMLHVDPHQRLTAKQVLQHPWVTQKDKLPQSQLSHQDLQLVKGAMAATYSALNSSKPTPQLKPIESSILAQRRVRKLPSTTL", "experiment": "Inhibition of human recombinant RSK1 at 500 nM related to control ULK1"}, "[12]": {"biological_target": "T2, Mitogen-activated protein kinase kinase kinase 2 (Homo sapiens) (UniProt Q9Y2U5)", "T2 sequence (whole entry)": "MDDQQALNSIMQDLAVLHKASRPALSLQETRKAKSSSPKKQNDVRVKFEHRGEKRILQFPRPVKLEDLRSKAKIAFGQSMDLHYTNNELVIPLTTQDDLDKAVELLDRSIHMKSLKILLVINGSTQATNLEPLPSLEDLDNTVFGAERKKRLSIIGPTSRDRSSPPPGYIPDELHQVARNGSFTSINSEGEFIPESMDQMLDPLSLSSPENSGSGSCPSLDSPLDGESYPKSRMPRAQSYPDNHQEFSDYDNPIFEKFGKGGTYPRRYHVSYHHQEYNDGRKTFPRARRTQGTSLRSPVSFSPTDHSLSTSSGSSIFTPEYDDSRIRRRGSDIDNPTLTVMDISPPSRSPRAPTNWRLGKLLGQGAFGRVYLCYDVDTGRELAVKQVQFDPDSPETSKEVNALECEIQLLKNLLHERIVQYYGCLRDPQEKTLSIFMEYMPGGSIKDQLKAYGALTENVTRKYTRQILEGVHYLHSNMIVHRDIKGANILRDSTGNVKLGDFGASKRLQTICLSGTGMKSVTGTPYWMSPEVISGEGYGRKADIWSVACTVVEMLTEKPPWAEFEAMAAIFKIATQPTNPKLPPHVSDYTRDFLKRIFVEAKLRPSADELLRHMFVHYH", "experiment": "Inhibition of human recombinant MAP3K2 at 15 nM in presence of ATP by radiometric assay relative to control"}, "[13]": {"biological_target": "Serine/threonine-protein kinase 38-like (Homo sapiens) (UniProt Q9Y2H1)", "sequence (Q9Y2H1 2-464 limits assumed)": "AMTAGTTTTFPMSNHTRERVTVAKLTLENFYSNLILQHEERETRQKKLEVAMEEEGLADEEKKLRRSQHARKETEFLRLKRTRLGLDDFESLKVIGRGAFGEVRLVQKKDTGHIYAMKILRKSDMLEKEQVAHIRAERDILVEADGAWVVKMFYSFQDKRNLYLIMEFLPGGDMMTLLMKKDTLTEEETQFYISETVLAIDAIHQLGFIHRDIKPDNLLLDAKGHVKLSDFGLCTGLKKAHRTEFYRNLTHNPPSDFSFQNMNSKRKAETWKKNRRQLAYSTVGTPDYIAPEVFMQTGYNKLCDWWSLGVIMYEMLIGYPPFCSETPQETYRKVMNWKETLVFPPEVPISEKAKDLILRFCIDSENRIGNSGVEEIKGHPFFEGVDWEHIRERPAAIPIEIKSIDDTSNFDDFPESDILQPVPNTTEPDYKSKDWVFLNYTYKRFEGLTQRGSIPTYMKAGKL", "experiment": "Inhibition of human recombinant NDR2 at 15 nM in presence of ATP by radiometric assay relative to control"}, "[14]": {"biological_target": "Tyrosine-protein kinase Yes (Homo sapiens) (UniProt P07947)", "sequence (P07947 2-543 limits assumed)": "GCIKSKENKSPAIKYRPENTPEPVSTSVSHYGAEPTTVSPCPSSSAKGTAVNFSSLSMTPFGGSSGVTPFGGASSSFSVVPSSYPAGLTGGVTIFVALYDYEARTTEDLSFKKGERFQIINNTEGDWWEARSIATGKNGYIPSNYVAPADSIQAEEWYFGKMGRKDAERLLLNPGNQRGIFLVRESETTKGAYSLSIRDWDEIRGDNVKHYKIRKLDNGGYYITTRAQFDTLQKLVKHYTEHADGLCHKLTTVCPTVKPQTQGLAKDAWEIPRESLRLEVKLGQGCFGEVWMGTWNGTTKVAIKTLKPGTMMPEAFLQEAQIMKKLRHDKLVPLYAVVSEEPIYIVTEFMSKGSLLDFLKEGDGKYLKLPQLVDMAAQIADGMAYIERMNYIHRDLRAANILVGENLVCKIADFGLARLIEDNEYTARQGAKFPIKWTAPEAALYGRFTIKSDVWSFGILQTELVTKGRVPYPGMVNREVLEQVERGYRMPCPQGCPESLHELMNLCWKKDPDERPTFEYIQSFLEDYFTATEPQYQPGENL", "experiment": "Inhibition of human recombinant YES at 15 nM in presence of ATP by radiometric assay relative to control"}, "[15]": {"biological_target": "ALK tyrosine kinase receptor (Homo sapiens) (UniProt Q9UM73)", "experiment": "Inhibition of human recombinant ALK at 15 nM related to control ULK1"}, "[16]": {"biological_target": "T3, Serine/threonine-protein kinase Chk1 (Homo sapiens) (UniProt O14757)", "T3 sequence (whole entry)": "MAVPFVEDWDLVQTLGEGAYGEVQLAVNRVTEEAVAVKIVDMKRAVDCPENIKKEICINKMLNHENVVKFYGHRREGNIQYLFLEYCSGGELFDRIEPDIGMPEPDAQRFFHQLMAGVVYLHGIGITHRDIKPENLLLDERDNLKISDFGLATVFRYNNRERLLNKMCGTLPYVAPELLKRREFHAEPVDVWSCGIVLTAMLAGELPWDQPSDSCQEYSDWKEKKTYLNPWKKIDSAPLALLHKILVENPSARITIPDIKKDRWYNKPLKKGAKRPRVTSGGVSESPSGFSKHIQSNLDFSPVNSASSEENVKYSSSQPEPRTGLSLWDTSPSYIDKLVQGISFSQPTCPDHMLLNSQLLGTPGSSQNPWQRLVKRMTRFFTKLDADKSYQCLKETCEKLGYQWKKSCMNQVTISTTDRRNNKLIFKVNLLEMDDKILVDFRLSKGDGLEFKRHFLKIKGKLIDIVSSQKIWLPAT", "experiment": "Inhibition of human recombinant CHK1 at 15 nM related to control ULK1"}}}
{"smiles": "O=C(N[C@@H](C1CC1)C(F)(F)F)c1cc(-c2cnn3cc(-c4ccc(F)cc4)cnc23)cs1", "values": [{"measurement": "inhibition", "setting": "[1]", "value": 17, "unit": "%"}, {"measurement": "inhibition", "setting": "[2]", "value": 0, "unit": "%"}, {"measurement": "inhibition", "setting": "[3]", "value": 0, "unit": "%"}, {"measurement": "inhibition", "setting": "[4]", "value": 0, "unit": "%"}]}
{"smiles": "CNC(=O)c1ccccc1Oc1nc(Nc2cc(OC)c(OC)c(OC)c2)ncc1Br", "values": [{"measurement": "inhibition", "setting": "[5]", "value": 5, "unit": "%"}, {"measurement": "inhibition", "setting": "[6]", "value": 50, "unit": "%"}, {"measurement": "inhibition", "setting": "[7]", "value": 20, "unit": "%"}, {"measurement": "fold change (FC)", "setting": "[8]", "value": 0.62}, {"measurement": "fold change (FC)", "setting": "[9]", "value": 0}, {"measurement": "fold change (FC)", "setting": "[10]", "value": 0.78}, {"measurement": "fold change (FC)", "setting": "[11]", "value": 0.26}]}
{"smiles": "CC(C)[C@H](NC(=O)c1cc(-c2cnn3cc(-c4ccc(OCCN5CCCCC5)cc4)cnc23)cs1)C(F)(F)F", "values": [{"measurement": "inhibition", "setting": "[12]", "value": 3, "unit": "%"}, {"measurement": "inhibition", "setting": "[13]", "value": 2, "unit": "%"}, {"measurement": "inhibition", "setting": "[14]", "value": 76, "unit": "%"}, {"measurement": "fold change (FC)", "setting": "[15]", "value": 0}, {"measurement": "fold change (FC)", "setting": "[16]", "value": 0}]}
